From PMC8923172 (Antimicrobial Agents and Chemotherapy, 2022)
Marks after values point to notes of the source that are not given here. Residues, ends and D or L forms follow the SMILES beside them.

Legend:
[1] = Coagulation in cynomolgus monkeys at the end of treatment; assay type: in vivo; details: median (IQR)
Procedure, shortened: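 GLP 10-day study in male and female cynomolgus monkeys (n = 3-5/sex/group) dosed once daily with 0 (placebo), 5, 10 or 15 mg/kg test compound by i.v. infusion over 60 ± 5 min. Hematology, serum chemistry and coagulation were taken at end of treatment and reported as median (IQR). Dose groups were compared by Kruskal-Wallis with Dunn's multiple comparison test.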

[2] = Single- and multiple-dose i.v. pharmacokinetics in cynomolgus monkeys; assay type: in vivo, cynomolgus monkeys (Macaca fascicularis); details: for Cmax: 1-h i.v. infusion; for Cmax / AUC0-∞ / AUCτ / CL / λz / Vss / MRT: mean (SD); for MRT: MRTinf
[3] = both, cynomolgus monkey, plasma, iv, 15 mg/kg/day

CC[C@H](C)[C@@H]1NC(=O)[C@@H]2CSSC[C@H](NC(=O)[C@H](CCCNC(=N)N)NC(=O)[C@@H]3CSSC[C@H](NC1=O)C(=O)N[C@@H]([C@@H](C)O)C(=O)N[C@@H](CCCNC(=N)N)C(=O)NCC(=O)N[C@@H](Cc1ccccc1)C(=O)N3)C(=O)N[C@@H](CC(C)C)C(=O)N[C@H]1CSSC[C@H](NC(=O)[C@H](C(C)C)NC(=O)CNC(=O)[C@H](CCCNC(=N)N)NC(=O)[C@H](CCCNC(=N)N)NC1=O)C(=O)N[C@@H](CCCNC(=N)N)C(=O)N2 [RTD-1, Rhesus theta (θ) defensin-1] (HELM PEPTIDE1{G.F.C.R.C.L.C.R.R.G.V.C.R.C.I.C.T.R}$PEPTIDE1,PEPTIDE1,3:R3-16:R3|PEPTIDE1,PEPTIDE1,5:R3-14:R3|PEPTIDE1,PEPTIDE1,7:R3-12:R3|PEPTIDE1,PEPTIDE1,1:R1-18:R2$$$V2.0)
APTT ([1]; female, 5 mg/kg): 22.40 (2.05) s | Fibrinogen ([1]; female, 5 mg/kg): 238.00 (40.50) mg/dL | PT ([1]; female, 5 mg/kg): 12.20 (0.25) s | APTT ([1]; female, 10 mg/kg): 20.80 (0.55) s | Fibrinogen ([1]; female, 10 mg/kg): 294.00 (7.50) mg/dL | PT ([1]; female, 10 mg/kg): 11.80 (0.25) s | APTT ([1]; female, 15 mg/kg): 22.60 (0.90) s | Fibrinogen ([1]; female, 15 mg/kg): 300.00 (57.00)^d mg/dL | PT ([1]; female, 15 mg/kg): 12.30 (0.50) s | APTT ([1]; male, 5 mg/kg): 21.60 (0.80) s | Fibrinogen ([1]; male, 5 mg/kg): 306.00 (49.50) mg/dL | PT ([1]; male, 5 mg/kg): 12.00 (0.55) s | APTT ([1]; male, 10 mg/kg): 21.10 (0.45) s | Fibrinogen ([1]; male, 10 mg/kg): 285.00 (22.50) mg/dL | PT ([1]; male, 10 mg/kg): 12.00 (0.25) s | APTT ([1]; male, 15 mg/kg): 22.10 (1.65) s | Fibrinogen ([1]; male, 15 mg/kg): 336.00 (114.00) mg/dL | PT ([1]; male, 15 mg/kg): 12.25 (0.83) s | mortality (found dead day 15, determined unrelated to treatment) (5 mg/kg/day): 1 out of 16 | LOAEL (i.v.): 20 mg/kg | NOAEL (i.v. once daily x7 days): 10 mg/kg/day | acute, treatment-related mortality (single i.v. 20 mg/kg, day 1): 5 out of 12 | Cmax ([2]; 0.3 mg/kg Day 1, n=2): 582 (109) ng/mL | AUC0-∞ ([2]; 0.3 mg/kg Day 1, n=2): 617 (137) ng · h/mL | AUCτ ([2]; 0.3 mg/kg Day 1, n=2): 591 (145) ng · h/mL | CL ([2]; 0.3 mg/kg Day 1, n=2): 498 (111) mL/h/kg | λz ([2]; 0.3 mg/kg Day 1, n=2): 0.523 (0.119) h^−1 | Cmax ([2]; 1 mg/kg Day 1, n=2): 2,560 (820) ng/mL | AUC0-∞ ([2]; 1 mg/kg Day 1, n=2): 3,875 (973) ng · h/mL | AUCτ ([2]; 1 mg/kg Day 1, n=2): 3,818 (961) ng · h/mL | CL ([2]; 1 mg/kg Day 1, n=2): 266 (66.9) mL/h/kg | λz ([2]; 1 mg/kg Day 1, n=2): 0.251 (0.035) h^−1 | AUCτ ([2]; 3 mg/kg Day 1, n=2): 10,334 (2,239) ng · h/mL | λz ([2]; 3 mg/kg Day 1, n=2): 0.078 (0.017) h^−1 | Cmax ([2]; 5 mg/kg Day 1, n=6): 10,700 (2,455) ng/mL | AUCτ ([2]; 5 mg/kg Day 1, n=6): 27,160 (4,286) ng · h/mL | λz ([2]; 5 mg/kg Day 1, n=6): 0.323 (0.016) h^−1 | AUCτ ([2]; 5 mg/kg Day 10, n=6): 38,936 (9,829) ng · h/mL | CL ([2]; 5 mg/kg Day 10, n=6): 136 (36.5)# mL/h/kg | λz ([2]; 5 mg/kg Day 10, n=6): 0.157 (0.009)# h^−1 | accumulation: mean AUCτ day 10 vs mean AUC0-∞ day 1 ([2]; 5 mg/kg/day): approximately 1.4 fold | Cmax ([2]; 10 mg/kg Day 1, n=8): 26,675 (8,240) ng/mL | AUCτ ([2]; 10 mg/kg Day 1, n=8): 76,083 (23,562) ng · h/mL | CL ([2]; 10 mg/kg Day 1, n=8): 143 (48.2)* mL/h/kg | λz ([2]; 10 mg/kg Day 1, n=8): 0.192 (0.034)* h^−1 | AUCτ ([2]; 10 mg/kg Day 10, n=6): 117,529 (26,077) ng · h/mL | CL ([2]; 10 mg/kg Day 10, n=6): 88.5 (18.5)* mL/h/kg | Vss ([2]; 10 mg/kg Day 10, n=6): 624 (88.2) mL/kg | λz ([2]; 10 mg/kg Day 10, n=6): 0.120 (0.018)* h^−1 | accumulation: mean AUCτ day 10 vs mean AUC0-∞ day 1 ([2]; 10 mg/kg/day): ~1.5 fold | Cmax ([2]; 15 mg/kg Day 1, n=12): 46,458 (15,247)† ng/mL | AUCτ ([2]; 15 mg/kg Day 1, n=12): 138,135 (34,942) ng · h/mL | CL ([2]; 15 mg/kg Day 1, n=12): 114 (25.7) mL/h/kg | Vss ([2]; 15 mg/kg Day 1, n=12): 629 (176)† mL/kg | λz ([2]; 15 mg/kg Day 1, n=12): 0.149 (0.019)† h^−1 | AUCτ ([2]; 15 mg/kg Day 4, n=2): 139,595 (2,366) ng · h/mL | λz ([2]; 15 mg/kg Day 4, n=2): 0.072 (0.020) h^−1 | AUCτ ([2]; 15 mg/kg Day 7, n=2): 154,149 (12,406) ng · h/mL | λz ([2]; 15 mg/kg Day 7, n=2): 0.071 (0.017) h^−1 | Cmax ([2]; 15 mg/kg Day 10, n=9): 32,233 (13,933)† ng/mL | AUCτ ([2]; 15 mg/kg Day 10, n=9): 173,315 (67,934) ng · h/mL | Vss ([2]; 15 mg/kg Day 10, n=9): 1,139 (411)† mL/kg | λz ([2]; 15 mg/kg Day 10, n=9): 0.078 (0.020)† h^−1 | MRT ([2]; both, cynomolgus monkey, plasma, iv, 0.3 mg/kg, 0.3 mg/kg Day 1, n=2): 1.24 h | MRT ([2]; both, cynomolgus monkey, plasma, iv, 1 mg/kg, 1 mg/kg Day 1, n=2): 1.82 h | MRT ([2]; both, cynomolgus monkey, plasma, iv, 3 mg/kg, 3 mg/kg Day 1, n=2): 4.3 h | MRT ([2]; both, cynomolgus monkey, plasma, iv, 5 mg/kg, 5 mg/kg Day 1, n=6): 2.94 h | MRT ([2]; both, cynomolgus monkey, plasma, iv, 5 mg/kg, 5 mg/kg Day 10, n=6): 4.84 h | MRT ([2]; both, cynomolgus monkey, plasma, iv, 10 mg/kg, 10 mg/kg Day 1, n=8): 4.4 h | MRT ([2]; both, cynomolgus monkey, plasma, iv, 10 mg/kg, 10 mg/kg Day 10, n=6): 7.2 h | MRT ([2]; both, cynomolgus monkey, plasma, iv, 15 mg/kg, 15 mg/kg Day 1, n=12): 5.48 h | MRT ([2]; both, cynomolgus monkey, plasma, iv, 15 mg/kg, 15 mg/kg Day 4, n=2): 11.8 h | MRT ([2]; both, cynomolgus monkey, plasma, iv, 15 mg/kg, 15 mg/kg Day 7, n=2): 12.3 h | MRT ([2]; both, cynomolgus monkey, plasma, iv, 15 mg/kg, 15 mg/kg Day 10, n=9): 12 h | level at 288 h [2, 3]: 537 ng/mL | level at 576 h [2, 3]: 12.5 ng/mL | time plasma concentrations detectable post-end of infusion ([2]; single dose of 0.3 or 1 mg/kg): up to 12 h
